Data as given in ChEMBL document CHEMBL5338796, “Discovery of a Selective and Orally Bioavailable FGFR2 Degrader for Treating Gastric Cancer” (J Med Chem, 2023).
The source made the active and inactive calls. The rule behind the calls is not given here.

What was measured:
[1] = target: Fibroblast growth factor receptor 2 (Homo sapiens) (UniProt P21802); assay: Induction of FGFR2 receptor internalization in human KATO III stomach cancer cell line at 100 nM measured for 6 hrs by immunofluorescence assay; format: cell-based; settings: filed as activator
Procedure, shortened: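 KATO III cells treated with 100 nM for 3 or 6 h, fixed in 2% formaldehyde 2 min, blocked 5% BSA 1 h, anti-FGFR2 overnight, Alexa Fluor 488 secondary 1 h, DAPI 10 min; imaged by fluorescence microscopy.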

[2] = target: T1, Protein cereblon/Fibroblast growth factor receptor 2 (Homo sapiens, UniProt P21802+Q96SW2); assay: PROTAC activity at CRBN/FGFR2 in human KATO III stomach cancer cell line assessed as FGFR2 degradation by measuring FGFR2 expression level measured for 6 hrs by Western blotting analysis; format: cell-based
Procedure, shortened: (§1)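 KATO III cells treated 6 h across 0.5–10,000 nM (DMSO stock, final DMSO below 0.5%); FGFR2 immunoblotted, quantified as FGFR2/β-actin ratio normalized to DMSO-treated cells, three independent biological experiments; DC50 and Dmax derived from the curve.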

[3] = target: T1, Protein cereblon/Fibroblast growth factor receptor 2; assay: PROTAC activity at CRBN/FGFR2 in human KATO III stomach cancer cell line assessed as FGFR2 degradation by measuring FGFR2 expression level upto 100 nM by Western blotting analysis; format: cell-based; settings: time 12.0 hrs, TDE = time-dependent effect; procedure, shortened: as §1
[4] = target: T1, Protein cereblon/Fibroblast growth factor receptor 2; assay: PROTAC activity at CRBN/FGFR2 in human KATO III stomach cancer cell line assessed as FGFR2 degradation by measuring FGFR2 expression level upto 100 nM measured after 3 hrs by Western blotting analysis; format: cell-based
Procedure, shortened: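 Time course in KATO III cells: FGFR2/β-actin by Western blot at successive treatment times, normalized to DMSO control.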

[5] = target: Fibroblast growth factor receptor 2 (Homo sapiens) (UniProt P21802); assay: Inhibition of partial length human FGFR2 at 1000 nM by KINOMEscan analysis relative to control
Procedure, shortened: (§2)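 97-kinase scanEDGE panel screened at 1000 nM; results reported as % Ctrl, lower values meaning stronger inhibition.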

[6] = target: Fibroblast growth factor receptor 3 (Homo sapiens) (UniProt P22607); assay: Inhibition of partial length human FGFR3 at 1000 nM by KINOMEscan analysis relative to control; procedure, shortened: as §2
[7] = target: Mitogen-activated protein kinase kinase kinase 4 (Homo sapiens) (UniProt Q9Y6R4); assay: Inhibition of partial length human MAP3K4 at 1000 nM by KINOMEscan analysis relative to control
[8] = target: Macrophage colony-stimulating factor 1 receptor (Homo sapiens) (UniProt P07333); assay: Induction of CSF1R degradation in human THP-1 cells at 0.5 to 10 uM measured for 6 hrs Western blot analysis; format: cell-based; settings: dose 0.0005-10 µM, in the assay text read “0.5 nM to 10 uM” for “0.5 to 10 uM”
Procedure, shortened: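 THP-1 cells exposed 6 h to 0.5–10,000 nM degrader (from 10 mM DMSO stock, final DMSO below 0.5%); lysates in 2× loading buffer, SDS-PAGE, PVDF, anti-CSF1R (1:1000) with β-actin loading control, ECL detection.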

[9] = target: Fibroblast growth factor receptor 4 (Homo sapiens) (UniProt P22455); assay: Induction of FGFR4 degradation in human Huh-7 cells at 100 nM measured for 6 hrs Western blot analysis; format: cell-based
Procedure, shortened: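 NCI-H1581 (FGFR1), MCF7 (FGFR3) and Huh7 (FGFR4) cells, which endogenously express the isoforms, treated with 100 nM for 6 h; isoform levels by Western blot against β-actin, three biologically independent experiments.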

[10] = target: T1, Protein cereblon/Fibroblast growth factor receptor 2; assay: PROTAC activity at CRBN/FGFR2 in human KATO III stomach cancer cell line assessed as FGFR2 degradation measured for 6 hrs in presence of MG132 by immunoblot analysis; format: cell-based
Procedure, shortened: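 KATO III cells were pretreated with 1 μM proteasome inhibitor (MG132 or bortezomib), then exposed to degrader at 100 nM for 6 h. FGFR2 was read by immunoblot against β-actin loading, with ECL detection.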

SNU-16 = assay: Antiproliferative activity against human SNU-16 cells assessed as reduction in cell viability measured for 72 hrs by celltiter-glo reagent based assay; format: functional; settings: SNU-16, 72 h
Procedure, shortened: (§3)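 Cancer lines KATO III, SNU16, NCI-H716, NCI-H1975, MV-4-11 and HEK293T treated 72 h; antiproliferative IC50 given as mean ± s.d. from three independent biological experiments.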

MV4-11 = assay: Antiproliferative activity against human MV4-11 cells assessed as reduction in cell viability measured for 72 hrs by celltiter-glo reagent based assay; format: functional; settings: MV4-11, 72 h; procedure, shortened: as §3
[11] = Antiproliferative activity against human HEK293T cells assessed as reduction in cell viability measured for 72 hrs by celltiter-glo reagent based assay; format: toxicity, HEK-293T; procedure, shortened: as §3
[12] = Toxicity in ICR mouse assessed as change in spleen weight at 20 mg/kg, po measured for 30 days; format: organism-based; settings: in vivo, 720 h, time 30 day
Procedure, shortened: (§4)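 ICR mice (n = 6) were dosed orally at 20 mg/kg/day for 30 days, alongside vehicle-treated controls. Mortality and clinical signs were checked daily. At the end, body and organ weights were recorded. Heart, liver, spleen, lung and kidney were examined by hematoxylin and eosin staining.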

[13] = Toxicity in ICR mouse assessed as morphological changes in heart at 20 mg/kg, po measured for 30 days by hematoxyin-eosin staining based analysis; format: organism-based; settings: in vivo, 720 h, time 30 day; procedure, shortened: as §4
[14] = Toxicity in ICR mouse assessed as morphological changes in liver at 20 mg/kg, po measured for 30 days by hematoxyin-eosin staining based analysis; format: organism-based; settings: in vivo, 720 h, time 30 day; procedure, shortened: as §4
[15] = Toxicity in ICR mouse assessed as morphological changes in kidney at 20 mg/kg, po measured for 30 days by hematoxyin-eosin staining based analysis; format: organism-based; settings: in vivo, 720 h, time 30 day; procedure, shortened: as §4
[16] = Toxicity in BALB/c mouse xenografted with human SNU-16 cells assessed as body weight loss at 20 mg/kg, po administered for 15 days and measured on day 2; format: organism-based; settings: in vivo, 48 h, time 2 day
Procedure, shortened: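 Female BALB/c nude mice, 5 weeks old (20–22 g), carried subcutaneous SNU-16 xenografts in the right flank. Dosing began at mean tumor volume 50–100 mm3, after randomization by body weight, n = 5. Mice received 20 mg/kg/day by gavage in 0.5% CMC-Na, QD for 15 d, with vehicle controls. Body weight was measured every 2 days.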

[17] = Tmax in mouse at 20 mg/kg, po measured at 0.25 to 24 hrs by LC-MS/MS analysis; settings: in vivo
[18] = Oral bioavailability in mice at 20 mg/kg measured at 0.25 to 24 hrs by LC-MS/MS analysis; settings: mouse, in vivo
[19] = AUC (0 to infinity) in mouse at 3 mg/kg, iv measured at 0.083 to 24 hrs by LC-MS/MS analysis; settings: in vivo
[20] = AUC (0 to infinity) in mouse at 20 mg/kg, po measured at 0.25 to 24 hrs by LC-MS/MS analysis; settings: in vivo
[21] = Volume of distribution at steady state in mice at 3 mg/kg, iv measured at 0.083 to 24 hrs by LC-MS/MS analysis; settings: mouse, in vivo, read-out: Vdss

Sequence of Fibroblast growth factor receptor 2 (Homo sapiens) (P21802 22-821 limits assumed): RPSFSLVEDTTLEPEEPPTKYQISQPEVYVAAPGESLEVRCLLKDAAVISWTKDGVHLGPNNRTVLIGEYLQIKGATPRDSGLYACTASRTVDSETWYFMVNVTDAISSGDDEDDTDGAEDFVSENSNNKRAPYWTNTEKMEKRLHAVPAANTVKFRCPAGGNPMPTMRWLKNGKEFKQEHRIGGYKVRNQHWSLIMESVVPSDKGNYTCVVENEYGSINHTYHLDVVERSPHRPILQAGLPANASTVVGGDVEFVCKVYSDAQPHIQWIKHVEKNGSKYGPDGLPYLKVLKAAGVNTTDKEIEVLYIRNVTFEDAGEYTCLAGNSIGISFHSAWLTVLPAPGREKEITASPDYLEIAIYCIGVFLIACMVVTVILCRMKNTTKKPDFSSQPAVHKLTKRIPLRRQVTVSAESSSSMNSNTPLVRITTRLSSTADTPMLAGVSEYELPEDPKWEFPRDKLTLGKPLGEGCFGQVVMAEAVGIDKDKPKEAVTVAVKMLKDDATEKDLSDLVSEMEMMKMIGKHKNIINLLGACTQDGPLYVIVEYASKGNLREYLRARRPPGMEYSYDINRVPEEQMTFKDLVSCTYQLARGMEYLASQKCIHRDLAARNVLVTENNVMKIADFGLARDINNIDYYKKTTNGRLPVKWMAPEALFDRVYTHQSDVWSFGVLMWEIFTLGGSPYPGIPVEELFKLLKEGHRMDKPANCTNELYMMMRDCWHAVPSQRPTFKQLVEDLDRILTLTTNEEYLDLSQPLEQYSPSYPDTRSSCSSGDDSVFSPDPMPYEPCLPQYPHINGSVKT
Sequence of Fibroblast growth factor receptor 3 (Homo sapiens) (P22607 23-806 limits assumed): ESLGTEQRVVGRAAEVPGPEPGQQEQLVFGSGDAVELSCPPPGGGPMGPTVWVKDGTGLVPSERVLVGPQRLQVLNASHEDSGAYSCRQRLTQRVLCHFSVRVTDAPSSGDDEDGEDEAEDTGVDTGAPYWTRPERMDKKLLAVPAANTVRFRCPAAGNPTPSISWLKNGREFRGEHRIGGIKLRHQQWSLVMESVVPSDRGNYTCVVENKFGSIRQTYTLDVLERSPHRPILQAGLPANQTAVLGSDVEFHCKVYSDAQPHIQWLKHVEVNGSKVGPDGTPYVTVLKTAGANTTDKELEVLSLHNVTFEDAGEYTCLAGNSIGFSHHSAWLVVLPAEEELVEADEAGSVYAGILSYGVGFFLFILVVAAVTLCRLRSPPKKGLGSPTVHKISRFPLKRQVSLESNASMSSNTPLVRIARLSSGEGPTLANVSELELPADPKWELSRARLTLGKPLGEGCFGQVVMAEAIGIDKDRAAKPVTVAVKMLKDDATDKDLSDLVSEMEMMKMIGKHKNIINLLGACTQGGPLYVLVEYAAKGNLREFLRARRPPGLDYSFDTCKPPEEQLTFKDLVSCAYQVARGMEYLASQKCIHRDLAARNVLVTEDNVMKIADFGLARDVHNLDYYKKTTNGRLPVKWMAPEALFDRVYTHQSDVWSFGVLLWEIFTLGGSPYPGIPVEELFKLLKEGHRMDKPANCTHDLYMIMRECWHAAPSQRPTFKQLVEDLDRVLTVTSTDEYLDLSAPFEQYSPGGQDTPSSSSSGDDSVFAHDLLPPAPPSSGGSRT
Sequence of Mitogen-activated protein kinase kinase kinase 4 (Homo sapiens) (Q9Y6R4 whole entry): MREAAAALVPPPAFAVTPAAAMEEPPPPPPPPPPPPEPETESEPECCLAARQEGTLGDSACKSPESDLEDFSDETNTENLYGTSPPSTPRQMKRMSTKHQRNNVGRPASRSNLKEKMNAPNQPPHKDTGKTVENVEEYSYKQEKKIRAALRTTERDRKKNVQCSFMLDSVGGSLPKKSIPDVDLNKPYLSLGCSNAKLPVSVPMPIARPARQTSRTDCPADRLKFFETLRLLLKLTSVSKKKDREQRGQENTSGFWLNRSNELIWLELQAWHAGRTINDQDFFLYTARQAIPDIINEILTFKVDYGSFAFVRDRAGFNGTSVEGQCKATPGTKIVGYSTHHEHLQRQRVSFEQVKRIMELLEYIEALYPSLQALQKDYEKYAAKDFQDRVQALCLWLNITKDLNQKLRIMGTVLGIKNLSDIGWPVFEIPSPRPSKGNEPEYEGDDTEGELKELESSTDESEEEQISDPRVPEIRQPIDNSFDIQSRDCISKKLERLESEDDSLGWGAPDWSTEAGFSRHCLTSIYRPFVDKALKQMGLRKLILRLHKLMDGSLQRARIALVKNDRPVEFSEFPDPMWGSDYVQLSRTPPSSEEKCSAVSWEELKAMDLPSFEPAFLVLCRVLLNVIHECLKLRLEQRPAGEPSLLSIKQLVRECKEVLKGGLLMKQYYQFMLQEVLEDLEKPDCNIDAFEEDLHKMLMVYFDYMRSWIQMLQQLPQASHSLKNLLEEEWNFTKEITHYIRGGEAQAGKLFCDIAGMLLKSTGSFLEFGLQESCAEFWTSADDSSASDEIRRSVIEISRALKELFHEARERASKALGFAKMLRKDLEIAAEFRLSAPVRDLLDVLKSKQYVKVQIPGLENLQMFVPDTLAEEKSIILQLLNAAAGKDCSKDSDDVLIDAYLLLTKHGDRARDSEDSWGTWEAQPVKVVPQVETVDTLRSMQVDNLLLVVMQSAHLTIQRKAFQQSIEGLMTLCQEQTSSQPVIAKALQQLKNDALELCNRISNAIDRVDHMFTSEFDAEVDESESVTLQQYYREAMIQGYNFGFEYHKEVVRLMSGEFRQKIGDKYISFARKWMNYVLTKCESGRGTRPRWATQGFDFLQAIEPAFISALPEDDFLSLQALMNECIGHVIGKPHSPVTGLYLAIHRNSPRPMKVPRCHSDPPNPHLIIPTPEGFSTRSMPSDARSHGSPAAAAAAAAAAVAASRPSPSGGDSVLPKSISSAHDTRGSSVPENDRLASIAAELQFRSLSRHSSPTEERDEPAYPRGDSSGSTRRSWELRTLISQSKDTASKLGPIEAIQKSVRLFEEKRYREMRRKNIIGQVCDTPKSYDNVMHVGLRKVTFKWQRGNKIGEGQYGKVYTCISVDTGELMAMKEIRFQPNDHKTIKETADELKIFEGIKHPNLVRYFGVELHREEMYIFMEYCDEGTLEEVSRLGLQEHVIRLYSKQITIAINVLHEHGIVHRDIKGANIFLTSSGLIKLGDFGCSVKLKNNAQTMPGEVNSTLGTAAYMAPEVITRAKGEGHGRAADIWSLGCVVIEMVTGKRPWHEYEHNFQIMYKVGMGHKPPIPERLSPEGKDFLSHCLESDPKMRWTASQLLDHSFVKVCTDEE
Sequence of Macrophage colony-stimulating factor 1 receptor (Homo sapiens) (P07333 whole entry): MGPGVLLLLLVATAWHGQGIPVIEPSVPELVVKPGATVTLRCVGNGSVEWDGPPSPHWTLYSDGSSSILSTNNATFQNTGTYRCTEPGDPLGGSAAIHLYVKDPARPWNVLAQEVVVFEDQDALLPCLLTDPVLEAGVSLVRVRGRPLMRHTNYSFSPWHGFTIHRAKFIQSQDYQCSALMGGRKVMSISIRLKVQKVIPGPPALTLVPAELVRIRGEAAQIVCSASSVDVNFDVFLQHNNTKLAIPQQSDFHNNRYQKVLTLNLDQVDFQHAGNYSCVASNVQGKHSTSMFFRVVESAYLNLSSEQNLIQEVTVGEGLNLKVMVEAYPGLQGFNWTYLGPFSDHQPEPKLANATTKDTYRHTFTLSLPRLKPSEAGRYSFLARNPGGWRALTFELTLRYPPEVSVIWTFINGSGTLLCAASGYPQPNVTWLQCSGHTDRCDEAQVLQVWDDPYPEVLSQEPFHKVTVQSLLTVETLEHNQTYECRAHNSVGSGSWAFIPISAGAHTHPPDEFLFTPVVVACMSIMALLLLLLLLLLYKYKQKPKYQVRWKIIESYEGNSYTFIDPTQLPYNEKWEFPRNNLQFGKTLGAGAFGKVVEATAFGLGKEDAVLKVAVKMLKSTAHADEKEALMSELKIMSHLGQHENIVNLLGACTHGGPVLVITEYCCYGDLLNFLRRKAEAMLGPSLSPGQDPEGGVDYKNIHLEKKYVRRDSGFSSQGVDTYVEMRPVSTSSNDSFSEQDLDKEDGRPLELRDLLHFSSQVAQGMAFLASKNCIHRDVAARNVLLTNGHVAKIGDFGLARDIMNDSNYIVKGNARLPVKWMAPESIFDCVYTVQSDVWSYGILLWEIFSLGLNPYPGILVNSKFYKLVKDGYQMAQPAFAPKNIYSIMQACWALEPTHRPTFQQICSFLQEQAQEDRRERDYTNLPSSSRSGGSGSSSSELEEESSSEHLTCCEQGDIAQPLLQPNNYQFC
Sequence of Fibroblast growth factor receptor 4 (Homo sapiens) (P22455 22-802 limits assumed): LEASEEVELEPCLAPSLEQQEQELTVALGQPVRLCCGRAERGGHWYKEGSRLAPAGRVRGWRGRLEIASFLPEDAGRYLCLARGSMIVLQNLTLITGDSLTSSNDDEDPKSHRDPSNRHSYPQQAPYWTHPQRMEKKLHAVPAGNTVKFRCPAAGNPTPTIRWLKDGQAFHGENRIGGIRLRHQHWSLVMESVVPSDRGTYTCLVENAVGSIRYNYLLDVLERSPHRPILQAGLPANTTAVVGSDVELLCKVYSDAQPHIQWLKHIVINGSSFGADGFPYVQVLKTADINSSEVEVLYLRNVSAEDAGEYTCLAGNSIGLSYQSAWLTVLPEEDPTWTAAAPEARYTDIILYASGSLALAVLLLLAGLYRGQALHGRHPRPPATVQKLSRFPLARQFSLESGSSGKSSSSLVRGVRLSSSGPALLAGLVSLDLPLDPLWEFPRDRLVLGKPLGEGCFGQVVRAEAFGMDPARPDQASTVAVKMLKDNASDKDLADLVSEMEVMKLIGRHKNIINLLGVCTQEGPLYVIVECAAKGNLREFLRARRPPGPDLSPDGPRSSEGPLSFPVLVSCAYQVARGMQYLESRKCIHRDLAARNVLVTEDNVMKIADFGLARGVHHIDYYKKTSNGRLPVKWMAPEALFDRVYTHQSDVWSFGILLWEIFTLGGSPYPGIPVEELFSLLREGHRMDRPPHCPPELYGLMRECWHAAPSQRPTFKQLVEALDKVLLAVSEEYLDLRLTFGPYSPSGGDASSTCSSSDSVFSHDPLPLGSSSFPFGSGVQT

- Activity [1]: Active
- DC50 [2]: 0.0118 µM
- Activity [3]: Tde
- Activity [4]: Active
- inhibition [5]: 87%
- inhibition [6]: 71%
- inhibition [7]: 45%
- Activity [8]: inactive
- Activity [9]: inactive
- Activity [10]: inactive
- IC50 (SNU-16): 0.0037 µM
- IC50 (MV4-11): > 10 µM
- Tmax [17]: 2.67 h
- bioavailability [18]: 13.1%
- AUC(0-inf) [19]: 422 ng·h/mL
- AUC(0-inf) [20]: 387 ng·h/mL
- Vd [21]: 6.23 L/kg
SMILES: COc1cc(OC)c(Cl)c(NC(=O)N(C)c2cc(Nc3ccc(N4CCN(C(=O)C5CCN(c6ccc7c(c6)C(=O)N(C6CCC(=O)NC6=O)C7=O)CC5)CC4)cc3)ncn2)c1Cl (stereo not drawn)
- IC50 at 72 h [11]: > 10 µM
- Activity [12]: Non-Toxic
- Activity [13]: Non-Toxic
- Activity [14]: Non-Toxic
- Activity [15]: Non-Toxic
- Activity [16]: Non-Toxic
